Experimental findings from ChEMBL document CHEMBL1131598, “Synthesis and anticonvulsant activity of a new class of 2-[(arylalky)amino]alkanamide derivatives” (J Med Chem, 1998) are described below.

Holding throughout (assay type): functional
Assay [1] has as its system Mus musculus. The experiment in a line: Compound was tested for anticonvulsant potency using the intravenous-BIC (bicuculline) test in mice; 7 out of 20 mice exhibited anticonvulsant activity.
For assay [2], the system named is Mus musculus. Nature of the assay: Compound was tested for anticonvulsant potency using the intravenous-BIC (bicuculline) test in mice; 6 out of 20 mice exhibited anticonvulsant activity.
The species named for assay [3] is Mus musculus. Nature of the assay: Anticonvulsant potency using the maximal electroshock test in mice. In a few lines:
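Male mice received intra-aural shocks through clip electrodes (0.7 s, 28 mA, 80 Hz pulse train, 0.4 ms pulses), a stimulus giving hindlimb tonic extension in at least 97% of controls. Compound was given orally 60 min or ip 30 min beforehand, at 5 mL/kg. Protection meant complete suppression of the hindlimb tonic extensor component. ED50 (95% confidence interval) was obtained by probit analysis, with 10-20 animals per dose.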
On the technique in general: Protection in the maximal electroshock model is a classic sign of anticonvulsant action.

The test system of assay [4] is Mus musculus. The experiment in a line: Compound was tested for anticonvulsant potency using the intravenous-BIC (bicuculline) test in mice; compound at 200 mg/kg induced impaired gait, loss of the righting reflex, and impaired breathing. In a few lines: (§1)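 Male Crl:CD-1(ICR)BR mice (22-24 g) were dosed orally at 5 mL/kg 60 min before bicuculline 0.6 mg/kg, a dose giving tonic extensor convulsions in at least 97% of vehicle-treated mice. Protection from tonic extension was scored for each mouse. ED50 (95% confidence interval) was obtained by probit analysis, with 10-20 animals per dose.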

In assay [5] the test system is Mus musculus. Nature of the assay: Compound was tested for anticonvulsant potency using the intravenous-BIC (bicuculline) test in mice; 5 out of 20 mice exhibited anticonvulsant activity.
The subject of assay [6] is Mus musculus. Nature of the assay: Compound was tested for anticonvulsant potency using the intravenous-BIC (bicuculline) test in mice; 0 out of 20 mice exhibited anticonvulsant activity.
The subject of assay [7] is Mus musculus. Nature of the assay: Compound was tested for anticonvulsant potency using the intravenous-BIC (bicuculline) test in mice; 4 out of 20 mice exhibited anticonvulsant activity.
The test system of assay [8] is Mus musculus. The experiment in a line: Compound was tested for anticonvulsant potency using the intravenous-BIC (bicuculline) test in mice; 2 out of 10 mice exhibited anticonvulsant activity.
In assay [9] the test system is Mus musculus. The experiment in a line: Compound was tested for anticonvulsant potency using the intravenous-BIC (bicuculline) test in mice; 1 out of 10 mice exhibited anticonvulsant activity.
In assay [10] the test system is Mus musculus. The experiment in a line: Compound was tested for anticonvulsant potency using the intravenous-BIC (bicuculline) test in mice; 2 out of 20 mice exhibited anticonvulsant activity.
In assay [11] the test system is Mus musculus. The experiment in a line: Compound was tested for anticonvulsant potency using the intravenous-BIC (bicuculline) test in mice; 3 out of 20 mice exhibited anticonvulsant activity.
The subject of assay [12] is Mus musculus. Nature of the assay: Compound was tested for anticonvulsant potency using the intravenous-BIC (bicuculline) test in mice; 8 out of 20 mice exhibited anticonvulsant activity.
In assay [13] the test system is Mus musculus. The experiment in a line: Anticonvulsant potency using the intravenous-BIC (bicuculline) test in mice. In a few lines: as §1
The species named for assay [14] is Mus musculus. Nature of the assay: Compound was tested for toxicity using neurological impairment measured by rotarod test in mice. In a few lines:
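Trained male Crl:CD-1(ICR)BR mice, 22-24 g, dosed orally 60 min before being placed on a 3-cm rod turning at 10 rpm. Mice falling during a 2-min test were counted. Dosing volume 5 mL/kg, 10-20 animals/dose. TD50, the dose making 50% fall, by probit analysis with 95% confidence interval. Some values given as fraction affected at one dose.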
On the technique in general: Falling from the rotarod earlier than controls is read as motor impairment.

The test system of assay [15] is Mus musculus. The experiment in a line: Compound was tested for anticonvulsant potency using the STRY (strychnine) test in mice upon peroral administration. Conditions: po.
The subject of assay [16] is Mus musculus. Nature of the assay: Compound was tested for anticonvulsant potency using the 3-MPA (3-mercaptopropionic acid) test in mice upon peroral administration. The note with it: po. In a few lines: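 Male Crl:CD-1(ICR)BR mice (22-24 g) were dosed orally at 5 mL/kg 60 min before 3-mercaptopropionic acid 60 mg/kg sc, a dose convulsing at least 97% of vehicle-treated mice. The end point was hindlimb tonic extension. ED50 (95% confidence interval) was obtained by probit analysis, with 10-20 animals per dose.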

Assay [17] has as its system Mus musculus. Nature of the assay: Anticonvulsant potency using the PTX (picrotoxin) test in mice by peroral administration. Conditions: po.

Usually ED50 stands for the midpoint of the dose-response relation. A higher ED50 goes with weaker potency. Take `CNC(=O)[C@@H](CO)NCc1ccc(OCc2cccc([N+](=O)[O-])c2)cc1`: the median effective dose (ED50) in the assay on Mus musculus [1] is greater than 400 mg/kg.

`O=C(CNCc1ccc(OCc2cccc(Cl)c2)cc1)OCc1ccccc1` yielded an ED50 with Mus musculus [2] greater than 400 mg/kg.

With `CNC(=O)[C@@H](CO)NCc1ccc(OCc2ccccc2)cc1`, the results for the ED50 in the assay listed under Mus musculus [3] and with Mus musculus [4] were 22.8 mg/kg and 16.3 mg/kg, respectively.

Regarding `C[C@@H](NCc1ccc(/C=C/c2ccccc2)cc1)C(N)=O`, the 50% effect level in the assay on Mus musculus [5] (ED50) was put at a dose of 400 mg/kg.

Compound `NC(=O)CNC(=O)c1ccc(OCc2cccc(Cl)c2)cc1` yielded an ED50 in the assay with Mus musculus [5] of 400 mg/kg.

Consider `CNC(=O)[C@@H](CCSC)NCc1ccc(OCc2ccccc2)cc1`, for which, in the assay with Mus musculus [6], the ED50 was greater than 400 mg/kg.

In the case of `NC(=O)CNc1ccc(OCc2cccc(Cl)c2)cc1`, the 50% effect level with Mus musculus [5] (ED50) was put at a dose of 400 mg/kg.

For the compound `NC(=O)COCc1ccc(OCc2cccc(Cl)c2)cc1`, the ED50 with Mus musculus [1] is greater than 400 mg/kg.

The compound `CNC(=O)[C@H](CC(C)C)NCc1ccc(OCc2ccccc2)cc1` showed an ED50 with Mus musculus [5] greater than 100 mg/kg.

The compound `O=C(O)CNCc1ccc(OCc2cccc(Cl)c2)cc1` had an ED50 in the assay with Mus musculus [7] greater than 400 mg/kg.

As to `C[C@H](NCc1ccc(OCc2ccccc2Cl)cc1)C(N)=O`, the ED50 in the assay with Mus musculus [4] is 18.4 mg/kg.

Consider `C[C@@H](NCc1ccc(OCc2ccncc2)cc1)C(N)=O`, for which the ED50 with Mus musculus [8] is greater than 400 mg/kg.

In turn, `CNC(=O)[C@@H](NCc1ccc(OCc2ccccc2)cc1)C(C)O` (stereo partly specified) yielded an ED50 in the assay on Mus musculus [4] of 34.2 mg/kg.

In turn, `C[C@@H](NCc1ccc(NC(=O)c2ccccc2)cc1)C(N)=O` registered a median effective dose (ED50) with Mus musculus [9] greater than 400 mg/kg.

The compound `CNC(=O)[C@@H](Cc1ccccc1)NCc1ccc(OCc2ccccc2)cc1` yielded an ED50 in the assay with Mus musculus [10] greater than 400 mg/kg.

The compound `C[C@@H](NCc1ccc(OCc2cccnc2)cc1)C(N)=O` returned a 50% effective dose (ED50) in the assay with Mus musculus [6] greater than 400 mg/kg.

`CCOC(=O)CNCc1ccc(OCc2cccc(Cl)c2)cc1` showed a median effective dose (ED50) with Mus musculus [11] greater than 400 mg/kg.

For the compound `NC(=O)CCNCCc1ccc(OCc2cccc(Cl)c2)cc1`, the ED50 in the assay with Mus musculus [12] was greater than 400 mg/kg.

As usually defined, the TD50 is the 50% point of the dose-response relation for the toxic effect studied. Read a high TD50 as lower toxicity. Regarding `CN1C(=O)CN=C(c2ccccc2)c2cc(Cl)ccc21` [DIAZEPAM], the ED50 in the assay filed under Mus musculus [3] amounted to 1.2 mg/kg; in the assay on Mus musculus [13], 0.29 mg/kg; in the assay with Mus musculus [15] it was 0.58 mg/kg; in the assay on Mus musculus [16], 0.62 mg/kg; in the assay with Mus musculus [17], 0.52 mg/kg. This compound displayed a TD50 in the assay filed under Mus musculus [14] of 6.8 mg/kg.

Take `O=C1NC(=O)C(c2ccccc2)(c2ccccc2)N1` [PHENYTOIN]: the 50% effective dose (ED50) in the assay filed under Mus musculus [3] was 3.8 mg/kg; in the assay on Mus musculus [13], 42.1 mg/kg; with Mus musculus [15], greater than 200 mg/kg; with Mus musculus [16], 11.3 mg/kg; in the assay on Mus musculus [17], greater than 100 mg/kg. In addition, in the assay listed under Mus musculus [14], the TD50 came out at 243 mg/kg.
